46 molecules from ChEMBL document CHEMBL3102848, “Carbamazepine derivatives with P2X4 receptor-blocking activity” (Bioorg Med Chem, 2014) can be followed below.

By inhibition is commonly meant the change of the read-out against control, counted positive when it falls. As a reminder, the IC50 is the concentration that inhibits the measured activity by half.

Common to all, as to type: cell-based
Test [1] addresses T1, P2X purinoceptor 4 (Homo sapiens) (UniProt Q99571).
T1 sequence (whole entry): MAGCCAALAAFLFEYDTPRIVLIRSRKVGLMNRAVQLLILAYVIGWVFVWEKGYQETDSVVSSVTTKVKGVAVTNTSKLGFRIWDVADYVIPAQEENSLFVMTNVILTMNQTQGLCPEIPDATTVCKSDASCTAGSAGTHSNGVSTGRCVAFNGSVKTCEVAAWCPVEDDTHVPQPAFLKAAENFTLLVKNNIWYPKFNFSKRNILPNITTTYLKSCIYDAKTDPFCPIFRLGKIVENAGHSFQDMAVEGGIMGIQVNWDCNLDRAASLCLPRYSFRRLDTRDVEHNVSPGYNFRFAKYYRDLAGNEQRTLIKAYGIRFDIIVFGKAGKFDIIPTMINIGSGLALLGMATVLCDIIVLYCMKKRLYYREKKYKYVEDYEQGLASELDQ
The test can be described thus: Antagonist activity at human P2X4 receptor expressed in human 1321N1 cells assessed as inhibition of ATP-induced cytosolic calcium influx at 100 uM preincubated for 30 mins followed by ATP addition by Fluo-4 AM dye-based fluorescence assay. The method, boiled down:
(§1)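 Human P2X4 stably transfected into 1321N1 astrocytoma cells. Inhibition of ATP-induced calcium influx measured as in earlier work. Compounds were first screened at a single high concentration, chosen according to their solubility.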

The next test concerns the target T2, P2X purinoceptor 4 (Homo sapiens, UniProt Q99571).
T2 sequence (Q99571 whole entry): T1 sequence (whole entry)
Description: Antagonist activity at human P2X4 receptor expressed in human 1321N1 cells assessed as inhibition of ATP-induced cytosolic calcium influx preincubated for 30 mins followed by ATP addition by Fluo-4 AM dye-based fluorescence assay. The essentials: as §1

For test [2], the target named is T1, P2X purinoceptor 4 (Homo sapiens). Description: Antagonist activity at human P2X4 receptor expressed in human 1321N1 cells assessed as inhibition of ATP-induced cytosolic calcium influx at 20 uM preincubated for 30 mins followed by ATP addition by Fluo-4 AM dye-based fluorescence assay. The method, boiled down: as §1
Test [3] shares this target. The test can be described thus: Antagonist activity at human P2X4 receptor expressed in human 1321N1 cells assessed as inhibition of ATP-induced cytosolic calcium influx at 300 uM preincubated for 30 mins followed by ATP addition by Fluo-4 AM dye-based fluorescence assay. The method, boiled down:
as §1

Test [4] shares this target. Description: Antagonist activity at human P2X4 receptor expressed in human 1321N1 cells assessed as inhibition of ATP-induced cytosolic calcium influx at 10 uM preincubated for 30 mins followed by ATP addition by Fluo-4 AM dye-based fluorescence assay. The method, boiled down:
as §1

On to `NC(=O)N1c2ccccc2C=Cc2c1ccc1ccccc21`, for which the inhibition in test [1] is 91%. Also, on P2X purinoceptor 4, the IC50 was 51.4 µM.

Take `CN1CCC(NC(=O)N2c3ccccc3C=Cc3ccccc32)CC1`: in test [1], the inhibition amounted to 56%. The IC50 on P2X purinoceptor 4 is at least 100 µM.

For the molecule `CN(C)CCCNC(=O)N1c2ccccc2C=Cc2ccccc21`, the inhibition in test [1] worked out at 54%. At P2X purinoceptor 4, the IC50 came out at 100 µM.

For `CCCCNC(=O)N1c2ccccc2C=Cc2ccccc21`, the inhibition in test [1] is 49%. Also, on P2X purinoceptor 4, the IC50 is at least 100 µM.

Turning to `CCOC1Cc2ccccc2N(C(N)=O)c2ccccc21` (racemic), the inhibition in test [1] came out at 17%. Further, the IC50 at P2X purinoceptor 4 was over 100 µM.

`CC(=O)O[C@H]1Cc2ccccc2N(C(N)=O)c2ccccc21` [ESLICARBAZEPINE ACETATE]: in test [2], the inhibition worked out at 25%. Besides, on P2X purinoceptor 4, the IC50 was over 20 µM.

As for `O=C(Nc1ccccc1)N1c2ccccc2C=Cc2ccccc21`, the inhibition in test [1] turned out to be 49%. The IC50 at P2X purinoceptor 4 is 100 µM.

In the case of `NC(=O)N1c2ccccc2C=Cc2cc(O)ccc21`, the inhibition in test [3] was determined as 82%. Also, the IC50 at P2X purinoceptor 4 stood at 146 µM.

Consider `CN(C)c1ccc2c(c1)N(C(N)=O)c1ccccc1C=C2`, for which the inhibition in test [1] was determined as 39%. Besides, the IC50 on P2X purinoceptor 4 stood at 15.3 µM.

In the case of `CC(C)N(C(=O)c1cccc2c1Nc1ccccc1C=C2)C(C)C`, the inhibition in test [1] is 74%. Moreover, at P2X purinoceptor 4, the IC50 turned out to be 30.6 µM.

Take `NC(=O)N1c2ccccc2CCc2ccccc21`: the inhibition in test [1] came to 35%. In addition, on P2X purinoceptor 4, the IC50 was over 100 µM.

`O=C(Nc1ccncc1)N1c2ccccc2C=Cc2ccccc21`: in test [1], the inhibition is 30%. Also, the IC50 on P2X purinoceptor 4 was over 100 µM.

As to `CN(C)C(=O)N1c2ccccc2C=Cc2ccccc21`, in test [1], the inhibition came to 49%. Also, the IC50 on P2X purinoceptor 4 was at least 100 µM.

With `NC(=O)N1c2ccccc2C=Cc2ccccc21` [CARBAMAZEPINE], the inhibition in test [1] came out at 35%. On P2X purinoceptor 4, the IC50 is over 100 µM.

As to `Cc1ccc2c(c1)N(C(N)=O)c1ccccc1C=C2`, the inhibition in test [1] was 21%. On P2X purinoceptor 4, the IC50 is over 100 µM.

As to `C1=Cc2ccccc2N(Cc2ccccc2)c2ccccc21`, the inhibition in test [1] is 34%. Moreover, on P2X purinoceptor 4, the concentration for half-maximal inhibition (IC50) was over 100 µM.

Take `O=C(N(CCO)CCO)N1c2ccccc2C=Cc2ccccc21`: the inhibition in test [1] turned out to be 2%. Besides, the IC50 at P2X purinoceptor 4 was over 100 µM.

In the case of `NC(=O)N1c2ccccc2CC(O)c2ccccc21` (racemic) [LICARBAZEPINE], the inhibition in test [1] amounted to 28%. Moreover, the IC50 on P2X purinoceptor 4 was over 100 µM.

Consider `NC(=O)N1c2ccccc2C=Cc2ccc(C(F)(F)F)cc21`, for which the inhibition in test [1] was 72%. Further, the half-maximal inhibitory concentration (IC50) at P2X purinoceptor 4 was 54.6 µM.

Take `O=C(OCc1ccccc1)N1c2ccccc2C=Cc2ccccc21`: the inhibition in test [4] is 73%. The IC50 at P2X purinoceptor 4 worked out at 6.02 µM.

Regarding `CC(C)NC(=O)N1c2ccccc2C=Cc2ccccc21`, in test [1], the inhibition was 47%. Besides, the IC50 on P2X purinoceptor 4 was 19.2 µM.

As to `COc1ccc(CCNC(=O)N2c3ccccc3C=Cc3ccccc32)cc1`, the inhibition in test [1] came to 83%. Moreover, the IC50 on P2X purinoceptor 4 came to 27.4 µM.

`O=C(NCCc1ccccc1)N1c2ccccc2C=Cc2ccccc21`: in test [1], the inhibition was 107%. Moreover, at P2X purinoceptor 4, the IC50 was determined as 36.2 µM.

Turning to `CNC(=O)N1c2ccccc2C=Cc2ccccc21`, the inhibition in test [1] was determined as 47%. In addition, the IC50 on P2X purinoceptor 4 was at least 100 µM.

As to `O=C(N1CCOCC1)N1c2ccccc2C=Cc2ccccc21`, the inhibition in test [1] was 50%. Further, the IC50 on P2X purinoceptor 4 is at least 100 µM.

Turning to `O=C(N1CCC(O)CC1)N1c2ccccc2C=Cc2ccccc21`, at P2X purinoceptor 4, the IC50 was over 100 µM.

Take `CCN(CC)C(=O)N1c2ccccc2C=Cc2cccc(C(=O)N(C(C)C)C(C)C)c21`: at P2X purinoceptor 4, the 50% inhibitory concentration (IC50) is 52.5 µM.

With `NC(=O)N1c2ccccc2C2OC2c2ccccc21` (stereo not given) [CARBAMAZEPINE EPOXIDE], in test [4], the inhibition worked out at 1%. Moreover, the IC50 on P2X purinoceptor 4 is over 10 µM.

Consider `O=C(c1ccccc1)N1c2ccccc2C=Cc2ccccc21`, for which the inhibition in test [1] turned out to be 75%. Also, at P2X purinoceptor 4, the IC50 was determined as 23.3 µM.

In the case of `CC(C)(C)NC(=O)N1c2ccccc2C=Cc2ccccc21`, the inhibition in test [1] worked out at 92%. Besides, the IC50 on P2X purinoceptor 4 stood at 13.8 µM.

For `CN(C)CCN(C)C(=O)N1c2ccccc2C=Cc2ccccc21`, in test [1], the inhibition worked out at 42%. In addition, the IC50 on P2X purinoceptor 4 was at least 100 µM.

`NC(=O)N1c2ccccc2C=Cc2cc(F)ccc21`: the inhibition in test [1] stood at 11%. Further, the IC50 at P2X purinoceptor 4 is over 100 µM.

Take `CNC1=Cc2ccccc2N(C(N)=O)c2ccccc21`: the inhibition in test [1] came out at 80%. On P2X purinoceptor 4, the IC50 was 36.9 µM.

As for `CC(=O)N1c2ccccc2C=Cc2ccccc21`, the inhibition in test [1] is 39%. Further, the IC50 on P2X purinoceptor 4 was over 100 µM.

As for `COC1=Cc2ccccc2N(C(N)=O)c2ccccc21`, the inhibition in test [1] worked out at 34%. For the same molecule, the IC50 on P2X purinoceptor 4 is over 100 µM.

For `COC(=O)N1c2ccccc2C=Cc2ccccc21`, the inhibition in test [1] turned out to be 51%. Besides, the IC50 on P2X purinoceptor 4 came to 100 µM.

For `CCN(CC)C(=O)N1c2ccccc2C=Cc2ccncc21`, in test [1], the inhibition stood at 52%. The IC50 at P2X purinoceptor 4 amounted to 100 µM.

In the case of `O=C(NC1CCC(O)CC1)N1c2ccccc2C=Cc2ccccc21` (stereo not given), the inhibition in test [2] stood at 0%. At P2X purinoceptor 4, the IC50 is over 20 µM.

As to `COc1ccc2c(c1)N(C(N)=O)c1ccccc1C=C2`, the inhibition in test [1] came out at 30%. Besides, the IC50 on P2X purinoceptor 4 was over 100 µM.

In the case of `NC(=O)N1c2ccccc2CC(=O)c2ccccc21` [OXCARBAZEPINE], the inhibition in test [4] came out at 10%. For the same molecule, the half-maximal inhibitory concentration (IC50) at P2X purinoceptor 4 is over 10 µM.

On to `NC(=O)N1c2ccccc2C=Cc2ccc(O)cc21`, for which the inhibition in test [3] came to 99%. Moreover, the IC50 at P2X purinoceptor 4 worked out at 72.8 µM.

With `NC(=O)N1c2ccccc2C=C(N)c2ccccc21`, the inhibition in test [4] amounted to 12%. Further, the IC50 on P2X purinoceptor 4 was over 10 µM.

Consider `O=C(NCc1ccccc1)N1c2ccccc2C=Cc2ccccc21`, for which the inhibition in test [1] amounted to 75%. On P2X purinoceptor 4, the IC50 was 78.9 µM.

For `CC(C)COC(=O)N1c2ccccc2C=Cc2ccccc21`, the inhibition in test [1] came to 58%. Moreover, at P2X purinoceptor 4, the IC50 is 100 µM.

Take `NC1CCC(NC(=O)N2c3ccccc3C=Cc3ccccc32)CC1` (stereo not given): in test [4], the inhibition was 11%. Also, the IC50 at P2X purinoceptor 4 was over 10 µM.

With `NC(=O)N1c2ccccc2C=Cc2ccc(F)cc21`, the inhibition in test [1] is -2%. Moreover, the IC50 on P2X purinoceptor 4 is over 100 µM.
